This passage reports IC50 results from ChEMBL document CHEMBL1136759, “Synthesis and antiviral activity of novel erythrofuranosyl imidazo[1,2-a]pyridine C-nucleosides constructed via palladium coupling of iodoimidazo[1,2-a]pyridines and dihydrofuran” (J Med Chem, 2003).

Assay [1] has as its system Human betaherpesvirus 5. Briefly: Antiviral activity against HCMV using plaque reduction assay; >100 indicates IC50 greater than the noted(highest) concentration tested. In kind it is functional, organism-based. A digest of the protocol: (§1)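 HFF cells in 24-well dishes infected with about 100 pfu HCMV (Towne strain) per cm2 cell sheet. After adsorption, drug in growth medium added to duplicate wells at four to eight concentrations. Incubated 7 days at 37 °C, then fixed and stained with crystal violet, and plaques counted microscopically. IC50 from linear regression of % plaque reduction versus log concentration. Means of 2–5 experiments.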
On the technique in general: In a plaque reduction assay, fewer plaques than in the control indicate reduced infectivity or spread.

Assay [2] can be described thus: Visual cytotoxicity was scored on HFF cells at time of HCMV plaque enumeration; >100 indicates IC50 greater than the noted (highest) concentration tested. The note with it: Homo sapiens. In kind it is functional, cell-based. An outline of the steps: (§2)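 Stationary HFF cells, not affected by virus, inspected microscopically for cytotoxicity at the time of plaque counting in the 7-day, 37 °C HCMV plaque assay. Drug was in growth medium. IC50 estimated from regression of % inhibition against log concentration.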

Assay [3] has as its system Human alphaherpesvirus 1. Briefly: Antiviral activity against HSV-1 using ELISA assay; >100 indicates IC50 greater than the noted (highest) concentration tested. In kind it is functional, organism-based. A digest of the protocol:
(§3)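 BSC-1 cells seeded at 10000 per well in MEM(E) with 10% calf serum and incubated overnight. Drug added in quadruplicate with HSV-1 (KOS) at 100 pfu/well, then 3 days at 37 °C. Detection used HRP-conjugated rabbit anti-HSV-1 antibody with TMB substrate, read at 450 and 570 nm. IC50 from regression of % absorbance reduction versus log concentration.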
In general terms: In an ELISA, binding on a coated surface is turned into a signal by an enzyme label.

The test system of assay [4] is KB. Briefly: Inhibition of KB cell growth was determined; >100 indicates IC50 greater than the noted(highest) concentration tested. In kind it is functional, cell-based. The note with it: Homo sapiens. An outline of the steps: (§4)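 KB cells seeded at 3000-5000 per well and incubated overnight. Compound added in quadruplicate at six to eight concentrations, then 48 h at 37 °C in CO2, covering about two population doublings. Cells fixed in 95% ethanol, stained with 0.1% crystal violet, dye eluted with acidified ethanol, read at 570 nm. IC50 by linear regression against log concentration.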

Assay [5] deals with Human betaherpesvirus 5. Briefly: Antiviral activity against HCMV using plaque reduction assay; >100 indicates IC50 greater than the noted (highest) concentration tested. In kind it is functional, organism-based. A digest of the protocol: as §1
A short description of assay [6]: Visual cytotoxicity was scored on HFF cells at time of HCMV plaque enumeration; >100 indicates IC50 greater than the noted(highest) concentration tested. The following applies: Homo sapiens. In kind it is functional, cell-based. A digest of the protocol:
as §2

Assay [7] relates to Human betaherpesvirus 5. Briefly: Antiviral activity against HCMV using plaque reduction assay. In kind it is functional, organism-based. A digest of the protocol: as §1
Assay [8] deals with Human alphaherpesvirus 1. Briefly: Antiviral activity against HSV-1 using ELISA assay. The assay is classed as functional, organism-based. A digest of the protocol: as §3
The nature of assay [9]: Visual cytotoxicity was scored on HFF cells at time of HCMV plaque enumeration. In kind it is functional, cell-based. The following applies: Homo sapiens. An outline of the steps:
as §2

Assay [10] concerns KB. Briefly: Inhibition of KB cell growth was determined. In kind it is functional, cell-based. The following applies: Homo sapiens. An outline of the steps: as §4

`O[C@@H]1[C@H](O)CO[C@@H]1c1c(Cl)nc2ccc(Cl)cn12`: the 50% inhibitory concentration (IC50) in assay [1], in [2], in assay [3] and in assay [4] was over 100 µM each time.
In the case of `O[C@@H]1[C@H](O)CO[C@@H]1c1c(Cl)nc2cc(Cl)c(Cl)cn12`, the half-inhibitory concentration (IC50) in assay [1] and in assay [3] was over 100 µM throughout.
Regarding `O[C@@H]1C(c2c(Cl)nc3cc(Cl)c(Cl)cn23)OC[C@@H]1O` (some centres not stated), the IC50 in [2], in [3], in assay [5] and in assay [4] was over 100 µM each time.
Turning to `O[C@@H]1COC(c2c(Cl)nc3ccc(Cl)cn23)[C@@H]1O` (single isomer, unassigned), the concentration for half-maximal inhibition (IC50) in assay [1], in assay [3], in assay [6] and in assay [4] was over 100 µM in each case.
`O[C@@H]1[C@H](O)CO[C@@H]1c1c(Cl)nc2cc(Cl)c(Cl)cn12` (stereo in doubt; 15a): the half-inhibitory concentration (IC50) in [7] is 8 µM; in assay [2] it was over 100 µM; in [8], 24 µM; in assay [4] it was over 100 µM.
For the compound `O[C@@H]1[C@H](O)CO[C@@H]1c1c(Cl)nc2cc(Cl)c(Cl)cn12` (stereo in doubt; 20), the 50% inhibitory concentration (IC50) is 100 µM in assay [9], 2.9 µM in assay [7], 68 µM in assay [10] and 14 µM in assay [8] (Human alphaherpesvirus 1).

As usually defined, the IC50 is the concentration that inhibits the measured activity by half. A lower IC50 goes with inhibition by little substance.
